ChEMBL document CHEMBL1156982, “New 3-methylquinoxaline-2-carboxamide 1,4-di-N-oxide derivatives as anti-Mycobacterium tuberculosis agents” (Bioorg Med Chem, 2010)
In brackets after ≈: the same amount, converted by molar mass.

Key:
[1] = Selectivity ratio of IC50 for Vero cells to MIC for Mycobacterium tuberculosis H37Rv ATCC 27294; type: functional
Method in brief: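 SI is the ratio of the IC50 measured in VERO cells (72 h MTT) to the MIC against M. tuberculosis H37Rv (MABA, 90% fluorescence reduction). An SI of 10 or more counts as active at the second screening level.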

[2] = system: Mycobacterium tuberculosis; assay: Antituberculosis activity against Mycobacterium tuberculosis H37Rv ATCC 27294 after 4 days by microplate alamar blue assay; type: functional; settings: H37Rv ATCC 27294, 96 h
Method in brief: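 M. tuberculosis H37Rv (ATCC 27294) in BACTEC 12B medium, tested by Microplate Alamar Blue Assay across a range of lower concentrations. MIC is the lowest concentration giving a 90% reduction in fluorescence versus controls. Rifampicin was the reference.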

[3] = system: Mycobacterium tuberculosis; assay: Antituberculosis activity against Mycobacterium tuberculosis H37Rv ATCC 27294; type: functional
[4] = system: Vero; assay: Cytotoxicity against african green monkey Vero cells after 72 hrs by MTT assay; type: cell-based; settings: Chlorocebus sabaeus
Method in brief: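 VERO cells were exposed to compound for 72 h. Viability was read from cellular conversion of MTT to formazan (CellTiter 96 non-radioactive proliferation assay), and the IC50 was determined.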

SMILES	Selectivity ratio [1]	MIC [2] [µg/mL]	Activity [3]	IC50 [4] [µg/mL]
Cc1c(C(=O)NCCc2ccccc2)[n+]([O-])c2cc(C(F)(F)F)ccc2[n+]1[O-]	>26.019	1.15 (≈ 2.95 µM)	>=90%	> 30
COc1ccc(CCNC(=O)c2c(C)[n+]([O-])c3ccccc3[n+]2[O-])cc1	>8.6605	3.46 (≈ 9.8 µM)	>=90%	> 30
COc1ccc(CCNC(=O)c2c(C)[n+]([O-])c3ccc(F)cc3[n+]2[O-])cc1	>153.84	< 0.195	>=90%	> 30
COc1ccc(CCNC(=O)c2c(C)[n+]([O-])c3cc(F)c(F)cc3[n+]2[O-])cc1	>14.577	2.06 (≈ 5.29 µM)	>=90%	> 30
Cc1c(C(=O)NCc2ccccc2)[n+]([O-])c2cc(F)c(F)cc2[n+]1[O-]	10.64	1.73 (≈ 5 µM)	>=90%	18.4 (≈ 53.2 µM)
Cc1c(C(=O)NCCc2ccccc2)[n+]([O-])c2cc(Cl)c(Cl)cc2[n+]1[O-]	>153.84	< 0.195	>=90%	> 30
Cc1c(C(=O)NCCc2ccccc2)[n+]([O-])c2cc(F)ccc2[n+]1[O-]	>198.41	0.504 (≈ 1.48 µM)	>=90%	> 100
COc1ccc2c(c1)[n+]([O-])c(C(=O)NCc1ccccc1)c(C)[n+]2[O-]	–	12.3 (≈ 36.4 µM)	>=90%	–
Cc1c(C(=O)NCc2ccccc2)[n+]([O-])c2cc(Cl)ccc2[n+]1[O-]	>230.94	0.433 (≈ 1.26 µM)	>=90%	> 100
Cc1ccc2c(c1)[n+]([O-])c(C(=O)NCc1ccccc1)c(C)[n+]2[O-]	>23.77	4.21 (≈ 13 µM)	>=90%	> 100
Cc1c(C(=O)NCCc2ccccc2)[n+]([O-])c2cc(F)c(F)cc2[n+]1[O-]	>58.027	0.517 (≈ 1.44 µM)	>=90%	> 30
COc1ccc(CCNC(=O)c2c(C)[n+]([O-])c3ccc(Cl)cc3[n+]2[O-])cc1	>153.84	< 0.195	>=90%	> 30
COc1ccc(CCNC(=O)c2c(C)[n+]([O-])c3cc(Cl)c(Cl)cc3[n+]2[O-])cc1	>66.079	0.454 (≈ 1.08 µM)	>=90%	> 30
Cc1c(C(=O)NCc2ccccc2)[n+]([O-])c2cc(Cl)c(Cl)cc2[n+]1[O-]	>500	< 0.2	>=90%	> 100
COc1ccc(CNC(=O)c2c(C)[n+]([O-])c3ccc(C(F)(F)F)cc3[n+]2[O-])cc1	>30.03	0.999 (≈ 2.45 µM)	>=90%	> 30
Cc1c(C(=O)NCc2ccccc2)[n+]([O-])c2cc(C(F)(F)F)ccc2[n+]1[O-]	>246.3	0.406 (≈ 1.08 µM)	>=90%	> 100
COc1ccc(CNC(=O)c2c(C)[n+]([O-])c3ccccc3[n+]2[O-])cc1	>10.537	2.85 (≈ 8.39 µM)	>=90%	> 30
COc1ccc(CNC(=O)c2c(C)[n+]([O-])c3ccc(C)cc3[n+]2[O-])cc1	>3.3696	8.9 (≈ 25.2 µM)	>=90%	> 30
Cc1c(C(=O)NCc2ccccc2)[n+]([O-])c2cc(F)ccc2[n+]1[O-]	>65.7	1.52 (≈ 4.65 µM)	>=90%	> 100

SMILES	Selectivity ratio [1]	MIC [2] [µg/mL]	Activity [3]	IC50 [4] [µg/mL]
COc1ccc(CNC(=O)c2c(C)[n+]([O-])c3cc(C)c(C)cc3[n+]2[O-])cc1	–	> 100	>=90%	–
Cc1c(C(=O)NCCc2ccccc2)[n+]([O-])c2ccccc2[n+]1[O-]	>32.81	3.05 (≈ 9.43 µM)	>=90%	> 100
Cc1ccc2c(c1)[n+]([O-])c(C(=O)NCCc1ccccc1)c(C)[n+]2[O-]	>11.6	8.62 (≈ 25.6 µM)	>=90%	> 100
Cc1cc2c(cc1C)[n+]([O-])c(C(=O)NCCc1ccccc1)c(C)[n+]2[O-]	–	16.4 (≈ 46.6 µM)	>=90%	–
COc1ccc2c(c1)[n+]([O-])c(C(=O)NCCc1ccccc1)c(C)[n+]2[O-]	–	13.7 (≈ 38.7 µM)	>=90%	–
Cc1c(C(=O)NCCc2ccccc2)[n+]([O-])c2cc(Cl)ccc2[n+]1[O-]	>500	< 0.2	>=90%	> 100
COc1ccc(CCNC(=O)c2c(C)[n+]([O-])c3ccc(C(F)(F)F)cc3[n+]2[O-])cc1	>21.023	1.43 (≈ 3.39 µM)	>=90%	> 30
COc1ccc(CNC(=O)c2c(C)[n+]([O-])c3ccc(OC)cc3[n+]2[O-])cc1	–	12 (≈ 32.5 µM)	>=90%	–
COc1ccc(CCNC(=O)c2c(C)[n+]([O-])c3ccc(OC)cc3[n+]2[O-])cc1	–	16.9 (≈ 44 µM)	>=90%	–
COc1ccc(CNC(=O)c2c(C)[n+]([O-])c3ccc(Cl)cc3[n+]2[O-])cc1	–	–	>=90%	–
Cc1c(C(=O)NCc2ccccc2)[n+]([O-])c2ccccc2[n+]1[O-]	>38.372	2.61 (≈ 8.42 µM)	>=90%	> 100
Cc1cc2c(cc1C)[n+]([O-])c(C(=O)NCc1ccccc1)c(C)[n+]2[O-]	–	> 100	>=90%	–
COc1ccc(CCNC(=O)c2c(C)[n+]([O-])c3ccc(C)cc3[n+]2[O-])cc1	>3.389	8.85 (≈ 24.1 µM)	>=90%	> 30
COc1ccc(CCNC(=O)c2c(C)[n+]([O-])c3cc(C)c(C)cc3[n+]2[O-])cc1	–	> 100	>=90%	–
COc1ccc(CNC(=O)c2c(C)[n+]([O-])c3cc(Cl)c(Cl)cc3[n+]2[O-])cc1	–	–	>=90%	–
COc1ccc(CNC(=O)c2c(C)[n+]([O-])c3ccc(F)cc3[n+]2[O-])cc1	>19.893	1.51 (≈ 4.22 µM)	>=90%	> 30
COc1ccc(CNC(=O)c2c(C)[n+]([O-])c3cc(F)c(F)cc3[n+]2[O-])cc1	21.734	0.764 (≈ 2.04 µM)	>=90%	16.6 (≈ 44.2 µM)
CO[C@H]1/C=C/O[C@@]2(C)Oc3c(C)c(O)c4c(O)c(c(/C=N/N5CCN(C)CC5)c(O)c4c3C2=O)NC(=O)/C(C)=C\C=C\[C@H](C)[C@H](O)[C@@H](C)[C@@H](O)[C@@H](C)[C@H](OC(C)=O)[C@@H]1C [RIFAMPIN]	>800	0.015 (≈ 0.0182 µM)	–	> 100
